Experimental findings from ChEMBL document CHEMBL1130667, “Discovery of an imidazopyridine-containing 1,4-benzodiazepine nonpeptide vitronectin receptor (alpha v beta 3) antagonist with efficacy in a restenosis model” (Bioorg Med Chem Lett, 1998) are described below.

Where only a bound is given, the exact number is not on record here.

The target in one data set is Integrin alpha-V/beta-3 (Homo sapiens, UniProt P05106+P06756). The experiment in a line: Antagonistic activity for human vitronectin receptor (alphaV-beta3) from platelets. The data set is classed as functional. In short, it runs like this:
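Competitive binding to human αvβ3 purified from platelets; a tritiated RGD peptide is the displaced ligand. Ki values are the means of two to three separate experiments, with typical assay variability of ±10%.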

In the next data set the test system is HEK293. The data set is described as follows: Antagonistic activity was measured by the adhesion of HEK 293 cells transfected with human alphaV-beta3 to vitronectin-coated plates. The data set is classed as functional, cell-based. In short, it runs like this:
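HEK 293 cells transfected with human αvβ3 are allowed to adhere to vitronectin-coated plates. IC50 comes from two experiments run in triplicate, with an internal reference standard included.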

The nature of data set [1]: (§1) Plasma clearance was measured in rat. In kind it is ADME, organism-based. The note with it: plasma.
The species named for data set [2] is Rattus norvegicus. The experiment in a line: Compound was measured for in vitro efficacy in blocking vitronectin-induced migration of rat aortic smooth muscle cells (RASMC). The data set is classed as functional, cell-based.
The nature of data set [3]: Biological half-life measured in plasma of rat. The data set is classed as ADME, organism-based.
Data set [4] is described as follows: Oral bioavailability in rat. The data set is classed as ADME, organism-based. The note with it: in vivo.
The species named for data set [5] is Rattus norvegicus. Described as §1. In kind it is ADME, organism-based. The note with it: in vivo.
A short description of data set [6]: Bioavailability was measured in rat after oral administration; 2-4. The following applies: in vivo, read-out: Bioavailabiility. The data set is classed as ADME, organism-based.
A short description of data set [7]: Biological half-life measured in plasma of rat; 22-25. The data set is classed as ADME, organism-based.
The species named for data set [8] is Rattus norvegicus. The data set is described as follows: Maximum plasma concentration of compound was measured in rat. In kind it is ADME, organism-based. The following applies: in vivo.
Data set [9] is described as follows: Bioavailability was measured in rat after oral administration; 3-7. The data set is classed as ADME, organism-based. The following applies: in vivo, read-out: Bioavailabiility.
The nature of data set [10]: Biological half-life measured in plasma of rat; 9-16. The data set is classed as ADME, organism-based.

Integrin alpha-V/beta-3, sequence (P05106 27-788 limits assumed): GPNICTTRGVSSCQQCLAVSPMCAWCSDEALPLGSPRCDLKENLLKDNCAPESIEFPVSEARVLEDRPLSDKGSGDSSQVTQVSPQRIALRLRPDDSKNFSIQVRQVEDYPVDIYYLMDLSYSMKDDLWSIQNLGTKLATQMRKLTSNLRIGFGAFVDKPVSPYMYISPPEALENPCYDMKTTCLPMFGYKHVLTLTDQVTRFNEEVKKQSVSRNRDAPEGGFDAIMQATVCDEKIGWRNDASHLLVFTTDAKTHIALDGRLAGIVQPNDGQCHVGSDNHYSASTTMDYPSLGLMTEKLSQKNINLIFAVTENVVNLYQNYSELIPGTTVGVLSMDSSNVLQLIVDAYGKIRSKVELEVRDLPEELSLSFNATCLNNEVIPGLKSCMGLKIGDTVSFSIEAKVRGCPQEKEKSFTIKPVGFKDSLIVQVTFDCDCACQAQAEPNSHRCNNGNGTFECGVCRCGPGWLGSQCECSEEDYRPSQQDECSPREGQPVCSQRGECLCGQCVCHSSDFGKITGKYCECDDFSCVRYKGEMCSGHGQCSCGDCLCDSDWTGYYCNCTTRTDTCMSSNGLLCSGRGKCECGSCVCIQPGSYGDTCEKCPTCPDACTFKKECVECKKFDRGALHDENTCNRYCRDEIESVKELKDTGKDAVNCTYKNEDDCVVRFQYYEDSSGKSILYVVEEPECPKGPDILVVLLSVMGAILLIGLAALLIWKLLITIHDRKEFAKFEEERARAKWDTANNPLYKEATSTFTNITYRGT
Integrin alpha-V/beta-3, sequence (P06756 31-889 limits assumed): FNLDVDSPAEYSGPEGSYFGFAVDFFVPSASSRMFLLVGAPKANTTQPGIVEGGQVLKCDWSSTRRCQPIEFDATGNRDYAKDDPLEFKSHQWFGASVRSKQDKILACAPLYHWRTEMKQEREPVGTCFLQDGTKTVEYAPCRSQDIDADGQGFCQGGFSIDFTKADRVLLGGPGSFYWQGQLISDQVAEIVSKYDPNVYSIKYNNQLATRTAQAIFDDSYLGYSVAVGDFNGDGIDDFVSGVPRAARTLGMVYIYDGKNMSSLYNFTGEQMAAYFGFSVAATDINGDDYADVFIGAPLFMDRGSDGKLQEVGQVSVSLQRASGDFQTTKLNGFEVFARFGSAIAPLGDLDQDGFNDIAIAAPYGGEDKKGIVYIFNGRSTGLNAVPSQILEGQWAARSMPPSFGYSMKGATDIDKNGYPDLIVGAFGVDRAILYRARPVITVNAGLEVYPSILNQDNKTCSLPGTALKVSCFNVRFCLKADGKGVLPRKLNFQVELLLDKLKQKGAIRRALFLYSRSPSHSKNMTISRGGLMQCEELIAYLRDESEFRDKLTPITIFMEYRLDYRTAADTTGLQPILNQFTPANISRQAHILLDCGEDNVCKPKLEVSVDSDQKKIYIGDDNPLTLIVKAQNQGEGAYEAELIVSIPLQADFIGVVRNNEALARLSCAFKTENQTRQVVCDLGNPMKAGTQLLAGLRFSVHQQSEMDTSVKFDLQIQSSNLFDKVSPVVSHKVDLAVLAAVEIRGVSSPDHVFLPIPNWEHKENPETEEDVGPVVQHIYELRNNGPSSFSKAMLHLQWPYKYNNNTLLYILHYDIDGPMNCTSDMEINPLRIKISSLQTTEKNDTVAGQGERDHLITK
Integrin alpha-V/beta-3, sequence (P06756 891-1048 limits assumed): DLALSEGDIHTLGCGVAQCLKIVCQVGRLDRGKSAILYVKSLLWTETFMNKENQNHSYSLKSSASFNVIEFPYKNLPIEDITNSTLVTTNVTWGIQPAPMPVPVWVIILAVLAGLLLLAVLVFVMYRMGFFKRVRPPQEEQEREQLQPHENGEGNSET

In general, Ki refers to the dissociation constant of the complex between target and ligand, obtained from inhibition or displacement. Broadly, the IC50 is the concentration at which inhibition is half-maximal. `Cc1ccc2nc(CN(C)C(=O)c3ccc4c(c3)CNC(=O)[C@H](CC(=O)O)N4)nc-2[nH]1` yielded an inhibitory constant (Ki) at Integrin alpha-V/beta-3 of 10 nM. 2500 nM corresponded to half-maximal inhibition with HEK293 (IC50).

`CN(Cc1nc2ccc[nH]c-2n1)C(=O)c1ccc2c(c1)CN(C)C(=O)[C@H](CC(=O)O)N2`: at Integrin alpha-V/beta-3, the inhibitory constant (Ki) was 3 nM. The molecule also displayed an IC50 in the data set with HEK293 of 270 nM.

For orientation: clearance means the rate of elimination divided by the concentration. Read a high clearance as a high capacity for elimination. The half-life is the time needed for the level to fall by half in the phase considered. Read a low half-life as fast loss. `Cc1ccc2nc(CNC(=O)c3ccc4c(c3)CN(C)C(=O)[C@H](CC(=O)O)N4)nc-2[nH]1`: the clearance in data set [1] was 1.8 mL/min/kg. The IC50 in the data set listed under Rattus norvegicus [2] was 1600 nM; with HEK293, 9000 nM. In [3], this molecule gave a half-life of 92 min. Besides, the affinity on Integrin alpha-V/beta-3, expressed as Ki, was 45 nM. Besides, the bioavailability in [4] was 8%.

On Integrin alpha-V/beta-3, `Cc1cc(C)c2[nH]c(CN(C)C(=O)c3ccc4c(c3)CN(C)C(=O)[C@H](CC(=O)O)N4)nc2n1` displayed a Ki of 710 nM.

Take `Cc1ccc2[nH]c(CN(C)C(=O)c3ccc4c(c3)CN(C)C(=O)[C@H](CC(=O)O)N4)nc2n1`: the clearance in data set [1] was determined as 17 mL/min/kg; in the data set listed under Rattus norvegicus [5] it was 19 mL/min/kg. Also, the IC50 in the data set filed under Rattus norvegicus [2] was 170 nM; with HEK293, 450 nM. The bioavailability in data set [6] is 4%. The same molecule had a half-life in [7] of 25 min. For the same molecule, affinity on Integrin alpha-V/beta-3 was put at a Ki of 3 nM.

`CN(Cc1nc2ncncc2[nH]1)C(=O)c1ccc2c(c1)CN(C)C(=O)[C@H](CC(=O)O)N2` came in with a Ki on Integrin alpha-V/beta-3 of 23 nM. In the data set on HEK293, this molecule returned a half-inhibitory concentration (IC50) of 5000 nM.

A word on the Cmax: it is the maximum level reached in the sampled fluid or tissue. `CN(Cc1nc2ccccc2[nH]1)C(=O)c1ccc2c(c1)CN(C)C(=O)[C@H](CC(=O)O)N2`: the clearance in data set [1] was found to be 35 mL/min/kg. The molecule further returned a concentration for half-maximal inhibition (IC50) in the data set listed under Rattus norvegicus [2] of 370 nM. Besides, the Cmax in the data set filed under Rattus norvegicus [8] was 819 ng/mL. In addition, the bioavailability in [9] was 7%. In data set [10], this molecule showed a half-life of 16 min.

Regarding `Cc1ccc2[nH]c(CNC(=O)c3ccc4c(c3)CNC(=O)[C@H](CC(=O)O)N4)nc2n1` (racemic), at Integrin alpha-V/beta-3, the affinity corresponds to a Ki of 90 nM. Also, the IC50 in the data set with HEK293 is 20000 nM.

`COCCN1Cc2cc(C(=O)NCc3nc4ccc(C)[nH]c-4n3)ccc2N[C@@H](CC(=O)O)C1=O` (racemic) gave a Ki at Integrin alpha-V/beta-3 of 50 nM. For the same molecule, in the data set on HEK293, the IC50 was 10000 nM.

`CN(Cc1nc2cc[nH]nc-2n1)C(=O)c1ccc2c(c1)CN(C)C(=O)[C@H](CC(=O)O)N2` (racemic) returned an inhibition constant Ki at Integrin alpha-V/beta-3 of 19 nM. This molecule also gave a concentration for half-maximal inhibition (IC50) in the data set with HEK293 of 1500 nM.

`CC(C)N1Cc2cc(C(=O)N(C)Cc3nc4ncccc4[nH]3)ccc2N[C@@H](CC(=O)O)C1=O` (racemic): on Integrin alpha-V/beta-3, the Ki is 4 nM. This molecule yielded an IC50 in the data set with HEK293 of 2000 nM.

On Integrin alpha-V/beta-3, `Cc1ccc2[nH]c(CNC(=O)c3ccc4c(c3)CN(Cc3ccccc3)C(=O)[C@H](CC(=O)O)N4)nc2n1` (racemic) registered a Ki of 60 nM. In other words, the double-digit nanomolar range.

With `Cc1ccc2nc(CN(C)C(=O)c3ccc4c(c3)CN(Cc3ccccc3)C(=O)[C@H](CC(=O)O)N4)nc-2[nH]1` (racemic), affinity at Integrin alpha-V/beta-3 was put at a Ki of 13 nM. This molecule also gave an IC50 with HEK293 of 160 nM.

In [1], `COCCN1Cc2cc(C(=O)N(C)Cc3nc4ncccc4[nH]3)ccc2N[C@@H](CC(=O)O)C1=O` (racemic) registered a clearance of 31 mL/min/kg. Besides, the half-inhibitory concentration (IC50) came out at 230 nM in the data set listed under Rattus norvegicus [2] and 500 nM in the data set on HEK293. Moreover, in [3], the half-life was 25 min. This molecule also displayed an inhibitory constant (Ki) on Integrin alpha-V/beta-3 of 2.5 nM. In addition, in the data set filed under Rattus norvegicus [8], the highest concentration (Cmax) came to 692 ng/mL. The molecule also showed a bioavailability in [4] of 4%.

`CN(Cc1nc2ccc[nH]c-2n1)C(=O)c1ccc2c(c1)CN(CCC(C)(C)C)C(=O)[C@H](CC(=O)O)N2` (racemic) registered a clearance in [1] of 55 mL/min/kg. Besides, the IC50 in the data set filed under Rattus norvegicus [2] came out at 470 nM; with HEK293, 250 nM. In data set [3], the half-life is 14 min. On Integrin alpha-V/beta-3, this molecule yielded a Ki of 2.5 nM. The peak concentration (Cmax) in the data set filed under Rattus norvegicus [8] worked out at 555 ng/mL. Besides, the bioavailability in [4] was < 1%.
